pIC50: −log10 of the molar value. Activity calls are given as the source filed them. No cut-off for these calls is given here.
Tests used:
[1] = system: L1210; experiment: Antiproliferative activity against mouse L1210 cells after 48 hrs by coulter counting analysis; format: functional, cell-based; settings: L1210, 48 h
Procedure, shortened: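 L1210 cells seeded at 10^4 per well in DMEM with 10% fetal calf serum, 4 mM glutamine and penicillin/streptomycin, with compound added from DMSO. Grown 2 days at 37° in 5% CO₂, then counted in a Coulter counter. Cultures were logarithmically growing at plating; n = 6. IC₅₀ taken from linear regression lines.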

[2] = system: L1210; experiment: Cytotoxicity against mouse L1210 cells at 25 uM by MTT assay; format: functional, cell-based
Procedure, shortened: (§1)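 MTT colorimetric assay after Mosmann, measuring reduction of the tetrazolium to blue formazan by viable cells, read photometrically. Treated cells were compared with the same number of untreated cells.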

[3] = molecular target: T1, Protein kinase C (PKC) (Rattus norvegicus) (UniProt P05696+P68403+P09216+P63319+P09215+Q64617+Q9WTQ0+P09217); experiment: (§2) Inhibition of rat brain PKC by mixed micellar assay
Procedure, shortened: (§3)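 PKC purified from rat brain, 0.5 µg per tube. Medium was 20 mM Tris/HCl pH 7.5, 10 mM MgCl₂, 200 µg/ml histone IIIS, micelles of 700 µM phosphatidylserine and 180 µM 1,2-dioleine in 0.3% Triton X-100, 0.2 mM CaCl₂, 100 µM ATP with [γ-³²P]-ATP and compound in DMSO. After 3 min at 30°, TCA-precipitated material was filtered and counted. Activity without micelles/CaCl₂ subtracted; 6 replicates.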

[4] = molecular target: Protein kinase C (PKC); experiment: as §2; procedure, shortened: as §3
[5] = molecular target: Protein kinase C (PKC); experiment: Displacement of [gamma32P]ATP from rat brain PKC by competitive Lineweaver-Burke plot analysis
Procedure, shortened: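 Rat brain PKC (0.5 µg) in the mixed-micelle assay with histone fixed at 200 µg/ml and ATP varied. Inhibitor levels were 0, 5, 10 and 15 µM. Data were analysed as double-reciprocal plots. Apparent Ki came from line intersections by unweighted least-squares fit.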

[6] = molecular target: Protein kinase C (PKC); experiment: Inhibition of rat brain PKC using histone type 3-S as substrate by noncompetitive Lineweaver-Burke plot analysis
[7] = molecular target: T1, Protein kinase C (PKC) (Rattus norvegicus); experiment: Displacement of [3H]PDBu from rat brain PKC at 1 mM by scintillation counting
Procedure, shortened: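 PKC incubated 1 h at 30° in 250 µl of 50 mM Tris/HCl pH 7.4 with 1 mM CaCl₂, 39.2 nM [³H]-PDBu and 50 µg/ml PKC, plus compound. Nonspecific binding defined with 100-fold excess unlabelled PDBu. Diluted with ice-cold buffer, filtered on glass fiber, washed 3 times, bound radioactivity by scintillation counting.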

[8] = molecular target: Protein kinase C (PKC); experiment: Inhibition of rat brain PKC catalytic domain by mixed micellar assay
Procedure, shortened: (§4)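 Catalytic fragment made by incubating PKC for 10 min at 30° with 1 µg/ml trypsin, giving calcium- and lipid-independent activity. It was then assayed in the mixed-micelle histone phosphorylation assay, varying ATP or histone.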

[9] = molecular target: T1, Protein kinase C (PKC) (Rattus norvegicus); experiment: Displacement of [gamma32P]ATP from rat brain PKC catalytic domain by competitive Lineweaver-Burke plot analysis; procedure, shortened: as §4
[10] = molecular target: T1, Protein kinase C (PKC) (Rattus norvegicus); experiment: Inhibition of rat brain PKC catalytic domain using histone type 3-S as substrate by noncompetitive Lineweaver-Burke plot analysis; procedure, shortened: as §4
[11] = system: LSTRA; experiment: Inhibition of protein tyrosine kinase in mouse LSTRA cells assessed as formation of [32P]phosphotyrosine at 100 uM by gel electrophoresis; format: cell-based
[12] = Inhibition of PKA at 100 uM
[13] = system: L1210; experiment: Cytotoxicity against mouse L1210 cells at 10 uM by MTT assay; format: functional, cell-based; procedure, shortened: as §1

| SMILES | pIC50 [1] | Activity [2] | Activity [3] | IC50 [4] [µM] | Ki [5] [µM] | Ki [6] [µM] | inhibition [7] [%] | IC50 [8] [µM] | Activity [9] | Activity [10] | inhibition [11] [%] | inhibition [12] [%] | Activity [13] |
| --- | --- | --- | --- | --- | --- | --- | --- | --- | --- | --- | --- | --- | --- |
| C[C@H]1CNCCN1S(=O)(=O)c1cccc2cnccc12 | 4.63 | inactive |  |  |  |  |  |  |  |  |  |  |  |
| C[C@@H]1O[C@@H](O[C@@H]2[C@@H](O)[C@H](OCCc3ccc(O)c(O)c3)O[C@H](CO)[C@H]2OC(=O)/C=C/c2ccc(O)c(O)c2)[C@H](O)[C@H](O)[C@H]1O [ACETOSIDE] | 4.89 |  | Dose-dependent effect | 25 | 22 | 28 | 9 | 21 | Active | Active | < 10 | < 10 | inactive |

Source: ChEMBL document CHEMBL1150201, “Verbascoside isolated from Lantana camara, an inhibitor of protein kinase C” (J Nat Prod, 1991)
